Data published in ChEMBL document CHEMBL1153716, “Constrained peptidomimetics reveal detailed geometric requirements of covalent prolyl oligopeptidase inhibitors” (J Med Chem, 2009).
The source made the active and inactive calls. The rule behind the calls is not given here.

How the values were obtained:
[1] = molecular target: T1, Prolyl endopeptidase (Homo sapiens) (UniProt P48147); assay: Inhibition of prolyl oligopeptidase in intact human fibroblasts assessed as blockade of Z-Gly-Pro-AMC substrate hydrolysis at 100 uM by fluorimetric assay
T1 sequence (whole entry): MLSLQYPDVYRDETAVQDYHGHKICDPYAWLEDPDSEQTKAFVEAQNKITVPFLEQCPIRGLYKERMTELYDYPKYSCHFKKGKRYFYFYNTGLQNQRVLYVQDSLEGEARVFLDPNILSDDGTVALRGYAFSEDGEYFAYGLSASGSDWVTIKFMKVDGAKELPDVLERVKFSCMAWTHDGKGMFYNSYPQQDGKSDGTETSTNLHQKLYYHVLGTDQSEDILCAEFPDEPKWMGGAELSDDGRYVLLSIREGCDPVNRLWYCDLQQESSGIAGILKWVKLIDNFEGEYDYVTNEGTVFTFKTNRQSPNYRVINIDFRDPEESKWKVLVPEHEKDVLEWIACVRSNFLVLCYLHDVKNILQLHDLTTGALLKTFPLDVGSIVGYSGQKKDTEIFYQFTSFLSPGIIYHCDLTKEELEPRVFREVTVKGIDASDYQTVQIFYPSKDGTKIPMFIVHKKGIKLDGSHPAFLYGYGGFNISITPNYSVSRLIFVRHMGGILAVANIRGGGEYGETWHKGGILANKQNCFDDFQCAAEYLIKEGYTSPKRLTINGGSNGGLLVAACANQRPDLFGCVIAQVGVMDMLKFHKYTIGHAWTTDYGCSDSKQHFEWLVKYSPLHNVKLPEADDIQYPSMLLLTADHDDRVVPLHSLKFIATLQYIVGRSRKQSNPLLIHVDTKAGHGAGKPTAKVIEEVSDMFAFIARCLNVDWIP
In short: (§1)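 Intact confluent human glioblastoma (LN18, LN229, LNZ308), brain endothelial HCEC, or lung PO03 and skin PG98/5 fibroblast monolayers in PBS (pH 7.2-7.4), cells grown beforehand in DMEM with 10% FCS. Compound was diluted from methanol stock into water and preincubated 5-10 min at room temperature. Z-Gly-Pro-AMC was then added and read fluorimetrically. Duplicate wells.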

[2] = molecular target: Dipeptidyl peptidase 4 (Homo sapiens) (UniProt P27487); assay: Inhibition of DPP4 in intact human fibroblasts assessed as blockade of Gly-Pro-AMC substrate hydrolysis at 100 uM by fluorimetric assay
In short: (§2)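 Confluent intact human glioblastoma (LN18, LN229, LNZ308), brain endothelial HCEC, or lung PO03 and skin PG98/5 fibroblast monolayers kept in PBS (pH 7.2-7.4) without detergent. Compound was diluted from methanol stock into water and preincubated 5-10 min at room temperature. Gly-Pro-AMC was then added and hydrolysis read by fluorescence. Duplicate wells.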

[3] = molecular target: Dipeptidyl peptidase 4 (Homo sapiens) (UniProt P27487); assay: Inhibition of DPP4 in intact human brain derived endothelial cells assessed as blockade of Gly-Pro-AMC substrate hydrolysis at 100 uM by fluorimetric assay; type: cell-based; settings: Endothelial cell; in short: as §2
[4] = molecular target: Dipeptidyl peptidase 4 (Homo sapiens) (UniProt P27487); assay: Inhibition of DPP4 in human brain derived endothelial cell extracts assessed as blockade of Gly-Pro-AMC substrate hydrolysis at 100 uM by fluorimetric assay; type: cell-free
In short: (§3)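 Confluent human cells (glioblastoma LN18, LN229, LNZ308; brain endothelial HCEC; lung PO03 or skin PG98/5 fibroblasts) grown in DMEM with 4.5 g/L glucose and 10% FCS, then lysed in PBS (pH 7.2-7.4) containing 0.1% Triton X-100. Compound was diluted from methanol stock into water and preincubated 5-10 min at room temperature. Gly-Pro-AMC was then added. Duplicate wells.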

[5] = molecular target: T1, Prolyl endopeptidase (Homo sapiens); assay: Inhibition of prolyl oligopeptidase in human brain derived endothelial cell extracts assessed as blockade of Z-Gly-Pro-AMC substrate hydrolysis at 100 uM by fluorimetric assay; type: cell-free
In short: (§4)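 Confluent human glioblastoma (LN18, LN229, LNZ308), brain endothelial HCEC, or lung PO03 and skin PG98/5 fibroblasts extracted in PBS with 0.1% Triton X-100. Compound was diluted from methanol stock into water and preincubated 5-10 min at room temperature. Z-Gly-Pro-AMC was then added and read by fluorescence. Duplicate wells.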

[6] = molecular target: Dipeptidyl peptidase 4 (Homo sapiens) (UniProt P27487); assay: Inhibition of DPP4 in intact human astrocyte derived cells assessed as blockade of Gly-Pro-AMC substrate hydrolysis at 100 uM by fluorimetric assay; in short: as §2
[7] = molecular target: T1, Prolyl endopeptidase (Homo sapiens); assay: Inhibition of prolyl oligopeptidase in intact human astrocyte derived cells assessed as blockade of Z-Gly-Pro-AMC substrate hydrolysis at 100 uM by fluorimetric assay; in short: as §1
[8] = molecular target: T1, Prolyl endopeptidase (Homo sapiens); assay: Inhibition of prolyl oligopeptidase in human astrocyte derived cell extracts assessed as blockade of Z-Gly-Pro-AMC substrate hydrolysis at 100 uM by fluorimetric assay; in short: as §4
[9] = molecular target: T1, Prolyl endopeptidase (Homo sapiens); assay: Inhibition of prolyl oligopeptidase in human fibroblast extracts assessed as blockade of Z-Gly-Pro-AMC substrate hydrolysis at 100 uM by fluorimetric assay; in short: as §4
[10] = molecular target: T1, Prolyl endopeptidase (Homo sapiens); assay: Inhibition of prolyl oligopeptidase in intact human brain derived endothelial cells assessed as blockade of Z-Gly-Pro-AMC substrate hydrolysis at 100 uM by fluorimetric assay; type: cell-based; settings: Endothelial cell; in short: as §1
[11] = molecular target: Dipeptidyl peptidase 4 (Homo sapiens) (UniProt P27487); assay: Inhibition of DPP4 in human fibroblast extracts assessed as blockade of Gly-Pro-AMC substrate hydrolysis at 100 uM by fluorimetric assay; in short: as §3
[12] = molecular target: Dipeptidyl peptidase 4 (Homo sapiens) (UniProt P27487); assay: Inhibition of DPP4 in human astrocyte derived cell extracts assessed as blockade of Gly-Pro-AMC substrate hydrolysis at 100 uM by fluorimetric assay; in short: as §3

Sequence of Dipeptidyl peptidase 4 (Homo sapiens) (P27487 whole entry, looked up): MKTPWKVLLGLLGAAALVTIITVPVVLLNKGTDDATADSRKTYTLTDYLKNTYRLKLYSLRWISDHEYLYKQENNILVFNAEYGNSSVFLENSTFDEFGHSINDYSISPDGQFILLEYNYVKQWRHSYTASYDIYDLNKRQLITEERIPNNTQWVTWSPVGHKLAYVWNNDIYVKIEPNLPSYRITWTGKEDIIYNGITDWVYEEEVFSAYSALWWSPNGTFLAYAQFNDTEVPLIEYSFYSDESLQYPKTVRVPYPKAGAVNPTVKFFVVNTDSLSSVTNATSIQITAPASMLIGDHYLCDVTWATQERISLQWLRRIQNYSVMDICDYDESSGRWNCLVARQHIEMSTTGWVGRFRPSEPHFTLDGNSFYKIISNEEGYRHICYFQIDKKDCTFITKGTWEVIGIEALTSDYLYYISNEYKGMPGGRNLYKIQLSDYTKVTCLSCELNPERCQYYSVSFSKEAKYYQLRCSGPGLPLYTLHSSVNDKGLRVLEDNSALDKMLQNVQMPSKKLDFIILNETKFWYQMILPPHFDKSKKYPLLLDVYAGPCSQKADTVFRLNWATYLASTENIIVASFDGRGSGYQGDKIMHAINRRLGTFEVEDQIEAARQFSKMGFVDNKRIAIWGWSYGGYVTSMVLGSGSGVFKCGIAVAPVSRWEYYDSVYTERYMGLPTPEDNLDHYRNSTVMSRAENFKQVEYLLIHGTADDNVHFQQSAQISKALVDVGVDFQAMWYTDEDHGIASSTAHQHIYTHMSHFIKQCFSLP

| Structure (SMILES) | inhibition [1] | inhibition [2] | inhibition [3] | inhibition [4] | inhibition [5] | inhibition [6] | inhibition [7] | inhibition [8] | inhibition [9] | inhibition [10] | inhibition [11] | inhibition [12] |
| --- | --- | --- | --- | --- | --- | --- | --- | --- | --- | --- | --- | --- |
| N#C[C@@H]1CO[C@H]2C[C@@H](NC(=O)OCc3ccccc3)C(=O)N12 | 10% | inactive | inactive | inactive | inactive | inactive | inactive | inactive | 10% | inactive | inactive | inactive |
| N#C[C@H]1CCCN1C(=O)CNC(=O)OCc1ccccc1 | – | inactive | inactive | inactive | – | inactive | – | – | – | – | inactive | inactive |
| COC(=O)[C@@H]1CS[C@H]2C[C@H](NC(=O)OCc3ccccc3)C(=O)N21 | 10% | inactive | inactive | inactive | inactive | inactive | inactive | 10% | 10% | inactive | inactive | inactive |
| N#CC1CCCCN1C(=O)CNC(=O)OCc1ccccc1 (racemic) | inactive | inactive | inactive | inactive | 10% | inactive | 10% | > 50% | 10% | inactive | inactive | inactive |
| N#CC1CCSC2CC(NC(=O)OCc3ccccc3)C(=O)N12 (racemic) | inactive | inactive | inactive | inactive | inactive | inactive | inactive | inactive | 10% | inactive | inactive | inactive |
| CC(C)(C)OC(=O)N1CCC[C@H]1C#N | inactive | inactive | inactive | inactive | inactive | inactive | inactive | inactive | inactive | inactive | inactive | inactive |
| C[C@@H](NC(=O)OCc1ccccc1)C(=O)N1CCC[C@H]1C#N | – | inactive | inactive | inactive | – | inactive | – | – | – | – | inactive | inactive |

The next lines start with the values.

| inhibition [1] | inhibition [2] | inhibition [3] | inhibition [4] | inhibition [5] | inhibition [6] | inhibition [7] | inhibition [8] | inhibition [9] | inhibition [10] | inhibition [11] | inhibition [12] | Structure (SMILES) |
| --- | --- | --- | --- | --- | --- | --- | --- | --- | --- | --- | --- | --- |
| inactive | inactive | inactive | inactive | > 50% | inactive | inactive | 10% | 10% | 10% | inactive | inactive | N#C[C@H]1CS[C@@H]2C[C@@H](NC(=O)OCc3ccccc3)C(=O)N12 |
| 10% | inactive | inactive | inactive | > 50% | inactive | inactive | 10% | 10% | 10% | inactive | inactive | N#C[C@@H]1CS[C@H]2C[C@H](NC(=O)OCc3ccccc3)C(=O)N12 |
| inactive | inactive | inactive | inactive | 10% | inactive | inactive | 10% | inactive | inactive | inactive | inactive | N#C[C@H]1CS[C@@H]2C[C@H](NC(=O)OCc3ccccc3)C(=O)N12 |
| inactive | inactive | inactive | inactive | inactive | inactive | inactive | inactive | inactive | inactive | inactive | inactive | NC(=O)[C@@H]1CS[C@H]2C[C@@H](NC(=O)OCc3ccccc3)C(=O)N21 |
| inactive | inactive | inactive | inactive | 10% | inactive | inactive | 10% | inactive | 10% | inactive | inactive | C[C@H]1O[C@H]2C[C@H](NC(=O)OCc3ccccc3)C(=O)N2[C@@H]1C#N |
| inactive | inactive | inactive | inactive | inactive | inactive | inactive | inactive | inactive | inactive | inactive | inactive | NC(=O)[C@@H]1CS[C@H]2C[C@H](NC(=O)OCc3ccccc3)C(=O)N21 |
| – | inactive | inactive | inactive | – | inactive | – | – | – | – | inactive | inactive | N#C[C@@H]1CCCN1C(=O)CNC(=O)OCc1ccccc1 |
| – | inactive | inactive | inactive | – | inactive | – | – | – | – | inactive | inactive | C[C@H](NC(=O)OCc1ccccc1)C(=O)N1CCC[C@H]1C#N |
| inactive | inactive | inactive | inactive | inactive | inactive | inactive | inactive | inactive | inactive | – | inactive | N#C[C@@H]1CCCN1 |
